According to ChEMBL document CHEMBL1629583, “Establishment of in vitro susceptibility testing methodologies and comparative activities of piperacillin in combination with the penem {beta}-lactamase inhibitor BLI-489” (2009):
In brackets after ≈: the same amount, converted by molar mass.

How the values were obtained:
Format in all cases: functional
Burkholderia cepacia = experiment: Antimicrobial activity against Burkholderia cepacia clinical isolate after 18 to 22 hrs by broth microdilution method in presence of beta-lactamase inhibitor Tazobactam
Method in brief: (§1)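 Piperacillin-tazobactam was tested on recent clinical isolates by CLSI broth microdilution in Mueller-Hinton II broth, with tazobactam at constant 4 μg/ml. Wells held 10^5 CFU/ml and were incubated 18 to 22 h at 35°C in ambient air. MIC was the lowest concentration with no growth visible to the unaided eye.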

Staphylococcus aureus = experiment: Antimicrobial activity against methicillin-susceptible Staphylococcus aureus clinical isolate after 18 to 22 hrs by broth microdilution method in presence of beta-lactamase inhibitor BLI-489
Method in brief: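 Piperacillin serially diluted with BLI-489 held at a constant 4 μg/ml, by CLSI broth microdilution in Mueller-Hinton II broth. Inoculum was 10^5 CFU/ml. Plates were incubated 18 to 22 h at 35°C in ambient air. MIC was the lowest concentration completely inhibiting growth seen by the unaided eye.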

[1] = tested on: Staphylococcus epidermidis; experiment: Antimicrobial activity against methicillin-susceptible Staphylococcus epidermidis clinical isolate after 18 to 22 hrs by broth microdilution method in presence of beta-lactamase inhibitor Tazobactam
Method in brief: (§2)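 CLSI broth microdilution of piperacillin-tazobactam in Mueller-Hinton II broth with serial dilutions. Inoculum was 10^5 CFU/ml. Incubation was 18 to 22 h at 35°C in ambient air. MIC was read as the lowest concentration giving complete inhibition of growth visible to the unaided eye.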

Enterococcus faecalis = experiment: Antimicrobial activity against Enterococcus faecalis clinical isolate after 18 to 22 hrs by broth microdilution method in presence of beta-lactamase inhibitor BLI-489
Method in brief: (§3)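 CLSI broth microdilution in Mueller-Hinton II broth. Piperacillin serial dilutions were combined with BLI-489 held constant at 4 μg/ml. Inoculum was 10^5 CFU/ml. Plates were incubated 18 to 22 h at 35°C in ambient air. MIC was the lowest concentration completely inhibiting growth seen by the unaided eye. Piperacillin-tazobactam interpretive criteria were applied.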

Enterococcus faecium [2] = experiment: Antimicrobial activity against Enterococcus faecium clinical isolate after 18 to 22 hrs by broth microdilution method in presence of beta-lactamase inhibitor Tazobactam
Method in brief: (§4)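 Piperacillin-tazobactam was tested by CLSI broth microdilution in Mueller-Hinton II broth against clinical isolates. Inoculum was 10^5 CFU/ml, with 18 to 22 h incubation at 35°C in ambient air. MIC was read as the lowest concentration completely inhibiting visible growth.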

Enterococcus faecium [3] = experiment: Antimicrobial activity against vancomycin-resistant Enterococcus faecium clinical isolate after 18 to 22 hrs by broth microdilution method in presence of beta-lactamase inhibitor BLI-489
Method in brief: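 CLSI broth microdilution in Mueller-Hinton II broth. Antibiotic in serial dilution with the β-lactamase inhibitor held at a constant 4 μg/ml. Inoculum 10^5 CFU/ml. Incubated 18 to 22 h at 35°C in ambient air.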

Streptococcus pneumoniae = experiment: Antimicrobial activity against penicillin-intermediate Streptococcus pneumoniae clinical isolate after 18 to 22 hrs by broth microdilution method in presence of beta-lactamase inhibitor BLI-489
Method in brief: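 Streptococci were tested by CLSI broth microdilution in Mueller-Hinton II broth plus 5% lysed horse blood. Piperacillin was serially diluted with BLI-489 fixed at a constant 4 μg/ml. Inoculum was 10^5 CFU/ml, with 18 to 22 h at 35°C in ambient air. MIC was the lowest concentration completely inhibiting growth by eye.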

Bacteroides fragilis = experiment: Antimicrobial activity against Bacteroides fragilis clinical isolate after 18 to 22 hrs by broth microdilution method in presence of beta-lactamase inhibitor BLI-489
Clostridium perfringens = experiment: Antimicrobial activity against Clostridium perfringens clinical isolate after 18 to 22 hrs by broth microdilution method in presence of beta-lactamase inhibitor Tazobactam
[4] = tested on: Peptostreptococcus anaerobius; experiment: Antimicrobial activity against Peptostreptococcus anaerobius clinical isolate after 18 to 22 hrs by broth microdilution method
Parvimonas micra = experiment: Antimicrobial activity against Peptostreptococcus micros clinical isolate after 18 to 22 hrs by broth microdilution method in presence of beta-lactamase inhibitor Tazobactam
Enterococcus durans = experiment: Antimicrobial activity against Enterococcus durans clinical isolate after 18 to 22 hrs by broth microdilution method in presence of beta-lactamase inhibitor BLI-489; method in brief: as §3
Enterococcus gallinarum = experiment: Antimicrobial activity against Enterococcus gallinarum clinical isolate after 18 to 22 hrs by broth microdilution method in presence of beta-lactamase inhibitor Tazobactam; method in brief: as §4
Enterococcus hirae = experiment: Antimicrobial activity against Enterococcus hirae clinical isolate after 18 to 22 hrs by broth microdilution method in presence of beta-lactamase inhibitor Tazobactam; method in brief: as §4
Escherichia coli [5] = experiment: Antimicrobial activity against class A extended spectrum beta-lactamase- and class D OXA- producing Escherichia coli clinical isolate after 18 to 22 hrs by broth microdilution method in presence of beta-lactamase inhibitor BLI-489
Method in brief: (§5)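 CLSI broth microdilution in Mueller-Hinton II broth. Serial dilutions of piperacillin were tested with BLI-489 held at a constant 4 μg/ml. Inoculum was 10^5 CFU/ml. Plates were incubated 18 to 22 h at 35°C in ambient air. MIC was the lowest concentration giving complete growth inhibition by unaided eye.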

Enterobacter cloacae = experiment: Antimicrobial activity against Enterobacter cloacae clinical isolate after 18 to 22 hrs by broth microdilution method in presence of beta-lactamase inhibitor BLI-489; method in brief: as §3
Escherichia coli [6] = experiment: Antimicrobial activity against class A extended spectrum beta-lactamase- producing Escherichia coli clinical isolate after 18 to 22 hrs by broth microdilution method in presence of beta-lactamase inhibitor Tazobactam; method in brief: as §2
Citrobacter freundii [7] = experiment: Antimicrobial activity against AmpC beta-lactamase-producing Citrobacter freundii clinical isolate after 18 to 22 hrs by broth microdilution method in presence of beta-lactamase inhibitor Tazobactam; method in brief: as §1
Klebsiella aerogenes = experiment: Antimicrobial activity against Enterobacter aerogenes clinical isolate after 18 to 22 hrs by broth microdilution method in presence of beta-lactamase inhibitor Tazobactam; method in brief: as §1
Citrobacter freundii [8] = experiment: Antimicrobial activity against AmpC beta-lactamase-producing Citrobacter freundii clinical isolate after 18 to 22 hrs by broth microdilution method in presence of beta-lactamase inhibitor BLI-489; method in brief: as §3
Klebsiella pneumoniae = experiment: Antimicrobial activity against class A extended spectrum beta-lactamase- and class D OXA- producing Klebsiella pneumoniae clinical isolate after 18 to 22 hrs by broth microdilution method in presence of beta-lactamase inhibitor BLI-489; method in brief: as §5
Proteus vulgaris = experiment: Antimicrobial activity against Proteus vulgaris clinical isolate after 18 to 22 hrs by broth microdilution method in presence of beta-lactamase inhibitor Tazobactam; method in brief: as §4

CCN1CCN(C(=O)N[C@@H](C(=O)N[C@@H]2C(=O)N3[C@@H]2SC(C)(C)[C@@H]3C(=O)O)c2ccccc2)C(=O)C1=O [PIPERACILLIN]
MIC50 (Burkholderia cepacia): 4 µg/mL | MIC90 (Burkholderia cepacia): 64 µg/mL | MIC50 (Staphylococcus aureus): 0.25 µg/mL | MIC90 (Staphylococcus aureus): 0.5 µg/mL | MIC50 [1]: 0.25 µg/mL | MIC90 [1]: 0.5 µg/mL | MIC50 (Enterococcus faecalis): 2 µg/mL | MIC90 (Enterococcus faecalis): 4 µg/mL | MIC50 (Enterococcus faecium [2]): 32 µg/mL | MIC90 (Enterococcus faecium [2]): > 128 µg/mL | MIC50 (Enterococcus faecium [3]): > 128 µg/mL | MIC50 (Streptococcus pneumoniae): 0.25 µg/mL | MIC90 (Streptococcus pneumoniae): 1 µg/mL | MIC50 (Bacteroides fragilis): 0.25 µg/mL | MIC90 (Bacteroides fragilis): 0.5 µg/mL | MIC (Clostridium perfringens): ≤ 0.015 µg/mL | MIC50 (Clostridium perfringens): ≤ 0.015 µg/mL | MIC90 (Clostridium perfringens): 0.03 µg/mL | MIC50 [4]: 0.06 µg/mL (≈ 0.116 µM) | MIC90 [4]: 0.06 µg/mL (≈ 0.116 µM) | MIC50 (Parvimonas micra): 0.03 µg/mL | MIC90 (Parvimonas micra): 0.25 µg/mL | MIC50 (Enterococcus durans): 2 µg/mL | MIC90 (Enterococcus durans): 8 µg/mL | MIC50 (Enterococcus gallinarum): 4 µg/mL | MIC90 (Enterococcus gallinarum): 16 µg/mL | MIC50 (Enterococcus hirae): 4 µg/mL | MIC90 (Enterococcus hirae): 16 µg/mL | MIC (Escherichia coli [5]): 2 µg/mL | MIC50 (Escherichia coli [5]): 2 µg/mL | MIC90 (Escherichia coli [5]): 16 µg/mL | MIC50 (Enterobacter cloacae): 2 µg/mL | MIC90 (Enterobacter cloacae): 16 µg/mL | MIC50 (Escherichia coli [6]): 16 µg/mL | MIC90 (Escherichia coli [6]): 32 µg/mL | MIC50 (Citrobacter freundii [7]): 8 µg/mL | MIC90 (Citrobacter freundii [7]): > 128 µg/mL | MIC50 (Klebsiella aerogenes): 64 µg/mL | MIC90 (Klebsiella aerogenes): 128 µg/mL | MIC50 (Citrobacter freundii [8]): 4 µg/mL | MIC90 (Citrobacter freundii [8]): 64 µg/mL | MIC50 (Klebsiella pneumoniae): 8 µg/mL | MIC90 (Klebsiella pneumoniae): 64 µg/mL | MIC50 (Proteus vulgaris): 0.5 µg/mL | MIC90 (Proteus vulgaris): 2 µg/mL
